# The list is not random: actives were taken first. Their share in the collection is about 1.1%.
# G6PDH CS: L. mesenteroides G6PDH inhibition counter-screen; Purified L. mesenteroides G6PDH, diaphorase/resazurin coupled fluorescence, 45 min; inhibition, % at 5 µM; actives 0.12% (n = 200,000); AID 1020; in the data active means inhibition above about 50%
# PMI act: activators of human phosphomannose isomerase; P34949; purified human PMI, coupled resazurin fluorescence, 20 min; active compounds read high; 1 = vehicle control, 0 substrate-free wells; activation factor at 20 µM; actives 0.005% (n = 190,000);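 active means activation factor of 2 or more at 20 µM, relative to plate controls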
# Target sequence (P34949 whole entry, looked up): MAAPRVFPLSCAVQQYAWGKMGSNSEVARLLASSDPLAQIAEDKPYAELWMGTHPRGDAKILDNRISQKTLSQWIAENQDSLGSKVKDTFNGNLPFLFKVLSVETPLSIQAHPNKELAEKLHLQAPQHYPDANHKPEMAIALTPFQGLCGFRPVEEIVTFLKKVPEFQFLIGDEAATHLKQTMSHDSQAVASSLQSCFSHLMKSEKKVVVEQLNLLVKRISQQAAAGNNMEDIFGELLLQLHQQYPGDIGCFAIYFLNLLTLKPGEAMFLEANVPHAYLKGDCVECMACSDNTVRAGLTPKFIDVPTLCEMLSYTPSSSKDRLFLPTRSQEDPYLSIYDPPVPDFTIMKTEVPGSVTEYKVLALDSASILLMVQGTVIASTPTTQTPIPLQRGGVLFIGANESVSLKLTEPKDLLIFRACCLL
# Diaphorase inh: counter-screen for diaphorase-based assays: diaphorase inhibitors and chemical oxidizers | diaphorase resazurin-to-resorufin fluorescence, NADH, 16 min; bacterial (C. kluyveri) enzyme, not human | inhibition, % at 20 µM | actives 0.69% (n = 190,000) | AID 1217;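 active means primary screen inhibition at 20 µM above a set limit, cut at about 50% in these data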;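 further: plate controls were DMSO with full reaction for no effect and wells lacking NADH for full effect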
#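 Test system: bacterial diaphorase enzyme (C. kluyveri); Quantity: 0.14 U/mL diaphorase, enzyme working solution; Times: reaction incubation of 16 min at room temperature; Measured by: fluorescence of resorufin formed from resazurin, Ex 544/Em 590 nm; Benchmarks: positive control minus NADH, DMSO neutral control.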
# TbHK1 inh: blocks Trypanosoma brucei hexokinase 1 activity; recombinant TbHK1, G6PDH-coupled NADH A340; inhibition, % at 10 µM; actives 0.11% (n = 220,000);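 active means inhibition of 50% or more in the single-dose primary screen; inactive means inhibition below 50%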
# PMI act hi M6P: activators of human phosphomannose isomerase at near-saturating mannose 6-phosphate | coupled PMI enzyme assay, resazurin fluorescence, 20 min; active compounds read high; 1 = untreated enzyme, 0 = substrate-free blank | activation factor at 20 µM | actives 0.34% (n = 190,000) | AID 1216;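 active means activation factor of 2 or more at 20 µM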
#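 Test system: human phosphomannose isomerase with PGI, G6PDH, diaphorase coupling enzymes; Amount: PMI at 15 ng/mL final; Reagent: Mannose-6-phosphate 1.0 mM (near-saturating) plus 0.22 mM NADP+; Timing: 20 min, room temperature; Technique: resorufin fluorescence at Ex 544/Em 590 nm; Dosing: 20 µM single dose.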
# Diaphorase act: diaphorase activation or chemical reduction counter-screen; Diaphorase/resazurin coupled assay, resorufin fluorescence, 16 min; active compounds read high; 1 = vehicle wells, 0 = NADH-free wells; activation factor at 20 µM; actives 0.005% (n = 190,000); AID 1229;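 active means diaphorase activity raised at least twofold by the compound at 20 µM; inactive means activation factor below 2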
#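 Material: purified diaphorase enzyme from Clostridium kluyveri / Medium: HEPES pH 7.4 buffer with MgCl2 and Tween 20 / Schedule: enzyme reaction of 16 min at room temperature / Measured by: resorufin fluorescence, excitation 544 nm, emission 590 nm / Evaluation: rise in resorufin formation, marking diaphorase activation or chemical reduction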
# Active calls of the source: *; x = no result given.
SMILES,G6PDH CS,PMI act,Diaphorase inh,TbHK1 inh,PMI act hi M6P,Diaphorase act
CCOC(=O)COn1c(-c2cccc(Cl)c2)nc2ccc([N+](=O)[O-])cc21,1.9,1.4,19.3,-16.7,2.1*,0.8
Cc1cc(C(C#N)c2ccccc2F)n2ncnc2n1 (configuration not stated),6.6,1.1,1.7,-24.4,1,1
COC(=O)C(NNc1ccccc1)(NC(=O)c1cccc(F)c1)C(F)(F)F (configuration not stated),11.8,1.7,0.6,-5.4,2.2*,1
COc1ccc(CNc2ccc3cn[nH]c3c2)c(OC)c1OC,28.1,0.6,56.7*,-8.4,0.7,0.4
CC(C)C(OC(=O)c1cccs1)C(=O)NCc1ccc2c(c1)OCO2 (configuration not stated),24.9,1,7.3,8.7,1,0.9
O=C(O)c1cc(C(=O)O)cc(-c2ccc(/C=c3/sc4nc5ccccc5n4c3=O)o2)c1,-0.9,1.1,97.6*,38.9,1.7,0
Cc1ccc2[nH]c(=S)cc(C)c2c1,6.2,0.9,25.1,-3.8,1.4,0.7
Cc1cc(=S)c2cccc(C)c2[nH]1,5.0,1.7,6.1,-6.8,2.7*,0.9
O=[N+]([O-])c1cc(CN2CCOCC2)c2cccnc2c1O,54.7*,0.9,45.4,15.8,0.6,0.5
Cc1cccc2c(=O)cc(C(F)(F)F)[nH]c12,x,x,x,-14.8,x,x
Cc1ccc2c(c1)nnn2C1CCN(C(=O)NCc2ccccc2)CC1,10.6,1.1,-17.4,-4.1,1.1,1.2
O=C(CSc1ccccc1C(=O)O)c1ccc([N+](=O)[O-])cc1,3.5,1.9,3.9,-1.8,2.2*,1
COc1ccc(NC(=S)Nc2cccc3cnccc23)cc1,29.7,0.4,56.1*,-8.0,0.4,0.4
CC(On1c(-c2ccccc2)nc2ccc(Cl)cc21)C(=O)O (configuration not stated),1.8,1.1,-0.7,-5.7,1.1,1
O=c1c(/C=N/Nc2ccccc2)c(Sc2nnnn2-c2ccccc2)nc2ccccn12,3.1,1.4,20.8,-21.4,2*,0.8
CCOc1ccc(CNc2ccc(N3CCCC3)cc2)cc1,-20.3,0.1,74.7*,6.7,0.2,0.3
Cc1ccc(N2C(=O)[C@@H]3[C@H](C2=O)C2CCCN2[C@@H]3C(=O)c2ccccc2)cc1 (some centres not stated),3.3,1.5,-1.2,-0.6,2*,1
CCOc1cc(CNc2ccc(S(N)(=O)=O)cc2)cc(Cl)c1OC,4.3,1,10.6,2.8,1,0.9
CN(C)c1cccc2c(C=C(C#N)C#N)ccc(N(C)C)c12,13.7,0.7,61.5*,-5.5,0.4,0.4
CCNc1ccc2noc3c2c1C(=O)c1ccccc1-3,0.4,0.7,35.8,-9.3,0.5,0.6
Cc1ccc(C#CC[N+](C)(C)CC#Cc2ccccc2)cc1,10.9,1.1,-10.1,6.2,1,1.1
CCOc1ccc2nc(NCCCNS(=O)(=O)c3ccccc3)c(C#N)cc2c1,4.4,0.9,26.6,-0.7,1,0.7
N#Cc1cc2cc3c(cc2nc1N1CCOCC1)OCO3,14.8,1.7,21.8,-6.8,2.1*,0.8
c1csc(C2Nc3cccc4cccc(c34)N2)c1,17.1,0.9,61.5*,-21.3,0.9,0.4
Cc1[nH]c2ccccc2c1C(C[N+](=O)[O-])c1ccco1 (configuration not stated),2.3,0.8,51.0*,5.3,0.6,0.5
SMILES,G6PDH CS,PMI act,Diaphorase inh,TbHK1 inh,PMI act hi M6P,Diaphorase act
Cc1ccc(-c2nnc3ccc(SC(C)C(=O)O)nn23)cc1 (configuration not stated),-4.2,0.9,25.2,-6.2,1.2,0.7
Cc1ccc2cc(CN(Cc3ccc4c(c3)OCO4)Cc3nnnn3Cc3ccco3)c(=O)[nH]c2c1,7.9,0.9,20.8,-8.8,1,0.8
CCc1ccc(NC(=S)Nc2ccc3cn[nH]c3c2)cc1,6.7,0.9,23.4,-4.6,0.5,0.8
CCN(CC)C(=O)c1ccccc1NS(C)(=O)=O,-3.8,0.9,73.6*,-3.9,0.9,0.3
COc1ccc(-c2csc(NC(=S)NC(=O)c3cccs3)n2)cc1OC,-27.8,0.8,59.2*,0.4,0.9,0.4
CCN(CC(=O)Nc1cccc(C(C)=O)c1)S(=O)(=O)c1ccccc1,7.1,1,-22.0,-12.0,1.1,1.2
CCc1ccc(N2CC(C(=O)N/N=C/c3cc([N+](=O)[O-])ccc3O)CC2=O)cc1 (configuration not stated),-11.8,0.8,50.6*,-10.3,1.2,0.5
C=CCOc1ccc(CNc2ccc3[nH]c(=O)[nH]c3c2)cc1OC,9.4,0.2,94.4*,-1.7,0.2,0.1
Cc1cccc(NC(=O)N2CCC(n3nnc4cc(C)ccc43)CC2)c1,19.1,0.9,78.6*,-1.6,0.9,0.2
Cc1sc2nc3ccc(N4CCCC4)nn3c(=O)c2c1C,9.7,1.6,15.9,-15.4,2.2*,0.8
O=c1cc(CSc2nnc(COc3cccc4ccccc34)o2)c2ccccc2[nH]1,x,x,x,-14.0,x,x
COc1ccc(NC(=O)CCC(=O)c2cccs2)cc1S(=O)(=O)Nc1ccc(Cl)cc1,-13.5,0.7,50.0*,-0.7,0.9,0.5
CC(C)(C)C1=CC(=O)C(=O)C(C(C)(C)C)=C1,29.3,0.4,72.7*,0.7,0.5,0.3
O=C(C1=C[C@@H]2[C@H]3C(=O)N(c4ccccc4Cl)C(=O)[C@H]3[C@@H](C(=O)c3ccc(Cl)cc3)N2C=C1)c1ccccc1,14.0,1.3,34.2,-2.8,1.1,0.7
O=C(Cn1nc(C(F)F)cc1C(F)F)NNC(=S)Nc1ccc([N+](=O)[O-])cc1,7.5,0.9,52.0*,-11.1,1.1,0.5
O=[N+]([O-])c1ccc(Sc2ccccc2)nc1,2.9,1.1,7.4,-17.8,1,0.9
COc1cc(C(=O)NNC(=S)Nc2ccc(S(N)(=O)=O)cc2)cc(OC)c1OC,-0.6,0.4,6.5,-13.9,0.7,0.9
Cc1ccc(NC(=O)CSc2nnc(CNC(=O)c3cccs3)o2)c(C)c1,0.5,1,18.1,0.6,1,0.8
CCN(CC)CCN1C(=O)C(=O)/C(=C(/O)c2c(C)[nH]c(C(=O)OC)c2C)C1c1ccc(C)o1 (configuration not stated),x,x,x,-9.5,x,x
Cc1sc2nc(CN3CCOCC3)[nH]c(=S)c2c1C,-11.6,0.9,72.8*,-8.4,0.9,0.3
O=c1/c(=C/c2ccccn2)sc2nc3ccccc3n12,-7.1,1.2,15.4,1.4,1.1,0.8
